Neddyl block: blocks human cullin neddylation; calls only at 25 µM; P61081+Q13564; TR-FRET cullin neddylation, biochemical; hit rate 0.58% among 360,000; AID 651699; in the data active = inhibition above about 36%
RAD54 inh: inhibitors of human RAD54 branch migration; hit rate 0.14% among 360,000; AID 602329; RAD54 Holliday junction branch migration, FAM/BHQ fluorescence; inhibition, % at 10.4 µM;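 active = mean normalized replicate activity at least 40 and at least half of replicates scoring 40 or more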;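 note: inhibitors cause a drop in the FAM fluorescence signal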
Apaf1 inhib: human Apaf-1 inhibition; hit rate 0.71% among 330,000; inhibition, % at 20 µM; O14727; AID 489030; reconstituted apoptosome caspase-3 activity, DEVD-Rh110 fluorescence; active = inhibition of at least 40% at 20 µM
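System: Apoptosome proteins | Medium: Hepes pH 7.5 with detergent and BSA | Also added: Cytochrome c trigger plus (Z-DEVD)2-Rh110 caspase-3 substrate | Incubation: 30 min compound preincubation, 50 min activation, room temperature | Detection: Rhodamine 110 fluorescence at Ex 480/Em 540 nm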
RAD52 anneal inh: RAD52 (human) annealing inhibition | recombinant RAD52 DNA annealing, FRET fluorescence | AID 651710 | inhibition, % at 18.7 µM | P43351 | hit rate 0.46% among 360,000;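 active = every replicate showing at least 50% inhibition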
DNA FID counter: counter-screen for HCV NS3 helicase inhibitors: DNA intercalator displacement; DNA fluorescent intercalator displacement, fluorescence; inhibition, % at 7.9 µM; AID 1845; hit rate 0.17% among 290,000; in the data active = inhibition above about 37%;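 note: higher means more ethidium bromide displaced from hairpin DNA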
UBC13 inh: inhibitors of human UBC13 polyubiquitin chain formation | TR-FRET | AID 485273 | P61088 | inhibition, % at 20 µM | hit rate 0.47% among 330,000; in the data active = inhibition above about 45%, passing the limit was not always enough
Target sequence (P61088 whole entry, looked up): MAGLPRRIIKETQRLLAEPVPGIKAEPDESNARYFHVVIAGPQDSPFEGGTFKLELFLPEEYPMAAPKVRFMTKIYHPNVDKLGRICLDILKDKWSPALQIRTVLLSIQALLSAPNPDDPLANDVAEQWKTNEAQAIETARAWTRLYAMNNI
Casp3 UBC13 ctr: counter-screen for UBC13 inhibitors: human caspase-3 inhibition; hit rate 4% among 1,400; inhibition, % at 20 µM; shares compounds with UBC13 inh; Recombinant caspase-3, Caspase-Glo 3/7 luminescence, 60 min; AID 488856;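 active = mean inhibition across replicates above about 26%, limit read from the data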
Target sequence (P42574 whole entry, looked up): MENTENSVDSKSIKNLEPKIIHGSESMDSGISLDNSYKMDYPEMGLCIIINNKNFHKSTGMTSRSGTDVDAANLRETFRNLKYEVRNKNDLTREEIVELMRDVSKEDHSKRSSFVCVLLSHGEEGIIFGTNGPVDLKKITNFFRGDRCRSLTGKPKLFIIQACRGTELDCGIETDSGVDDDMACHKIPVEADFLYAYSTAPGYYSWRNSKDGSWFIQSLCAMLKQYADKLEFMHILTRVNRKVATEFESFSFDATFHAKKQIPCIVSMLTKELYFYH
UBC13 conf: human UBC13 polyubiquitin inhibition, confirmed; hit rate 68% among 1,400; UBC13 polyubiquitination, TR-FRET, biochemical; inhibition, % at 10 µM; shares compounds with UBC13 inh; in the data active = inhibition above about 45%
Apaf-1 inh conf2: confirmation of Apaf-1 inhibitors | shares compounds with Apaf1 inhib | reconstituted apoptosome, caspase-3 DEVD-Rh110 fluorescence | inhibition, % at 20 µM | hit rate 25% among 1,800;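 active = mean inhibition of at least 40% at 20 µM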
Rh110 quench: counter-screen for Apaf-1 inhibitors: fluorescence interference. AID 504615. Rh110 fluorescence interference, quenched caspase reaction. shares compounds with Apaf1 inhib. 1,800 tested, under 10 active. activation (fluorescence interference), % at 20 µM;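 active = signal rise of 40% or more at 20 µM, treated as a fluorescence artifact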
Apaf1 inh interf: counter-screen for Apaf-1 inhibitors: fluorescence interference, dose response; shares compounds with Apaf1 inhib; AID 588538; 460 tested, under 10 active; IC50, µM; fluorescence interference counterscreen, Apaf-1 assay format; call rule not given here
A number is an active result. Only some compounds are listed: those with a hit (about 1.6% of all), similar ones and a draw of the others.

`COc1ccc(NC(=O)Nc2ccc3c(c2)C(=O)N([C@@H](C)CO)C[C@@H](C)[C@@H](CN(C)CC2CC2)OCCCC[C@@H](C)O3)cc1` gave RAD54 inh inactive and RAD52 anneal inh inactive.
For O=C(c1ccc(OCCN2CCCCC2)cc1)c1c(-c2ccc(O)cc2)sc2cc(O)ccc12 the results were Neddyl block inactive, RAD54 inh inactive, Apaf1 inhib 47, RAD52 anneal inh inactive, UBC13 inh 92, Casp3 UBC13 ctr inactive, UBC13 conf 102, Apaf-1 inh conf2 inactive and Rh110 quench inactive.
`C[C@@H]1CCCCO[C@@H](CN(C)C(=O)NC2CCCCC2)[C@H](C)CN([C@@H](C)CO)C(=O)c2cc(NC(=O)Cc3ccccc3)ccc2O1` gave RAD54 inh inactive and RAD52 anneal inh inactive.
Screening COc1ccc(C[C@H]2CN3C(=NC[C@@H]3Cc3ccccc3)N2CCNC(=O)c2ccc(C)c(Br)c2)cc1 returned Neddyl block inactive, RAD54 inh inactive, Apaf1 inhib 65, DNA FID counter inactive, UBC13 inh 88, Casp3 UBC13 ctr inactive, UBC13 conf 56, Apaf-1 inh conf2 inactive and Rh110 quench inactive.
For Cc1cc(C(=O)N/N=C/c2sc(N3CCOCC3)nc2-c2ccccc2)c(C)o1 the results were Neddyl block inactive, Apaf1 inhib inactive, RAD52 anneal inh inactive, DNA FID counter inactive and UBC13 inh inactive.
`CCN(CC)CCOC(=O)c1ccc(N/C=C(/C#N)c2nc(-c3cc4ccccc4oc3=O)cs2)cc1` gave Neddyl block inactive, RAD54 inh inactive, Apaf1 inhib 54, RAD52 anneal inh inactive, DNA FID counter inactive, UBC13 inh 114, Casp3 UBC13 ctr inactive, UBC13 conf 132, Apaf-1 inh conf2 61, Rh110 quench inactive and Apaf1 inh interf inactive.
Screening c1ccc2c(C[C@@H]3CNCCN3CC3CCCCC3)cccc2c1 returned Neddyl block inactive, RAD54 inh inactive, Apaf1 inhib 44, RAD52 anneal inh inactive, UBC13 inh 60, Casp3 UBC13 ctr inactive, UBC13 conf 58, Apaf-1 inh conf2 inactive and Rh110 quench inactive.
Screening CCCCCCCCCCCCCCCCn1cc[n+](C)c1 returned Neddyl block inactive, Apaf1 inhib 80, RAD52 anneal inh 83, DNA FID counter inactive, UBC13 inh 73, Casp3 UBC13 ctr inactive, UBC13 conf 99, Apaf-1 inh conf2 44, Rh110 quench inactive and Apaf1 inh interf inactive.
Screening COc1cccc(-c2sc3ccc(OC)cc3c2-c2ccc(OCCN(C)C)cc2)c1 returned Neddyl block inactive, RAD54 inh inactive, Apaf1 inhib 75, RAD52 anneal inh inactive, UBC13 inh 84, Casp3 UBC13 ctr inactive, UBC13 conf 90, Apaf-1 inh conf2 inactive and Rh110 quench inactive.
Screening CCN1CCc2nc(NC(=O)c3ccccc3)sc2C1 returned Neddyl block inactive, RAD54 inh inactive, Apaf1 inhib inactive, DNA FID counter inactive and UBC13 inh inactive.
`CN(C)CCOc1ccc(-c2c(-c3ccsc3)sc3ccccc23)cc1` gave Neddyl block inactive, RAD54 inh inactive, Apaf1 inhib 71, RAD52 anneal inh inactive, UBC13 inh 78, Casp3 UBC13 ctr inactive, UBC13 conf 74, Apaf-1 inh conf2 inactive and Rh110 quench inactive.
CC[N+](C)(C)CC/C=C1/c2ccccc2Sc2ccc(Cl)cc21 was read as Neddyl block inactive, RAD54 inh inactive, Apaf1 inhib inactive, RAD52 anneal inh inactive, DNA FID counter inactive and UBC13 inh inactive.
